The record followed here is ChEMBL document CHEMBL3407336, “Discovery of 1H-pyrazol-3(2H)-ones as potent and selective inhibitors of protein kinase R-like endoplasmic reticulum kinase (PERK)” (J Med Chem, 2015).

Series [1] can be described thus: Intrinsic clearance in rat microsomes. The series is classed as ADME, Microsome.
Series [2] in a line: Mean residence time in Sprague-Dawley rat at 1 mg/kg, iv. Set-up: dose 1 mg/kg, route intravenous. As to conditions: in vivo. The series is classed as ADME, organism-based. The essentials: (§1)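 PK in male Sprague-Dawley rats or male CD-1 mice. For iv, 1 mg/kg was given as a DMSO solution. For po, compound was given as a solution in the vehicle and at the dose named in each line, with MsOH-acidified vehicles at pH 2.0.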

A short description of series [3]: Clearance in Sprague-Dawley rat at 1 mg/kg, iv. As to conditions: in vivo. In kind it is ADME, organism-based. Set-up: dose 1 mg/kg, route intravenous. The essentials: as §1
Series [4] in a line: Volume of distribution at steady state in Sprague-Dawley rat at 1 mg/kg, iv. The settings on record: in vivo, read-out: Vdss. Also noted: dose 1 mg/kg, route intravenous. In kind it is ADME, organism-based. The essentials: as §1
Series [5] can be described thus: AUC in Sprague-Dawley rat at 2 mg/kg, po compound dosed in 1% Tween 80/99% OraPlus. The series is classed as ADME, organism-based. Also noted: dose 2 mg/kg, route oral. The settings on record: plasma. The essentials:
as §1

Series [6] is described as follows: Oral bioavailability in Sprague-Dawley rat at 2 mg/kg compound dosed in 1% Tween 80/99% OraPlus. In kind it is ADME, organism-based. As to conditions: in vivo. Summed up: as §1
Series [7] is described as follows: AUC in Sprague-Dawley rat at 2.5 mg/kg, po compound dosed in 1% Tween 80/2% HPMC/97% H2O with MsOH at pH 2. The series is classed as ADME, organism-based. Also noted: dose 2.5 mg/kg, route oral. The settings on record: plasma. Summed up: as §1
A short description of series [8]: Oral bioavailability in Sprague-Dawley rat at 2.5 mg/kg compound dosed in 1% Tween 80/2% HPMC/97% H2O with MsOH at pH 2. The series is classed as ADME, organism-based. The settings on record: in vivo. The essentials:
as §1

Series [9] in a line: AUC in Sprague-Dawley rat at 2.5 mg/kg, po compound dosed in 1% Pluronic F68/1% HPMC/15% Captisol/83% H2O with MsOH at pH 2. In kind it is ADME, organism-based. Set-up: dose 2.5 mg/kg, route oral. The settings on record: plasma. The essentials:
as §1

The nature of series [10]: Oral bioavailability in Sprague-Dawley rat at 2.5 mg/kg compound dosed in 1% Pluronic F68/1% HPMC/15% Captisol/83% H2O with MsOH at pH 2. In kind it is ADME, organism-based. The settings on record: in vivo. The essentials:
as §1

For series [11], the system named is Mus musculus. Description: Mean residence time in CD1 mouse at 1 mg/kg, iv. In kind it is ADME, organism-based. As to conditions: in vivo. Also noted: dose 1 mg/kg, route intravenous. Summed up:
as §1

Series [12] deals with Mus musculus. Kind of series: Volume of distribution at steady state in CD1 mouse at 1 mg/kg, iv. The settings on record: in vivo. Also noted: dose 1 mg/kg, route intravenous. In kind it is ADME, organism-based. Summed up:
as §1

A short description of series [13]: AUC in CD1 mouse at 2.5 mg/kg, po compound dosed in 1% Pluronic F68/1% HPMC/15% Captisol/83% H2O with MsOH at pH 2. The settings on record: plasma. Set-up: dose 2.5 mg/kg, route oral. The series is classed as ADME, organism-based. Summed up:
as §1

Series [14] can be described thus: Oral bioavailability in CD1 mouse at 2.5 mg/kg compound dosed in 1% Pluronic F68/1% HPMC/15% Captisol/83% H2O with MsOH at pH 2. The series is classed as ADME, organism-based. The settings on record: in vivo. The essentials:
as §1

On to `CNc1ncc2cc(-c3c(C)ccc(C(=O)c4c(-c5ccccc5)n(C)n(-c5ccccc5)c4=O)c3N)ccc2n1`, for which, in [1], the microsomal CLint is 29 µL/min/mg.

For the compound `COc1cc2nccc(Oc3ccc(NC(=O)c4c(-c5ccccc5)n(C)n(-c5ccccc5)c4=O)nc3)c2cc1OC`, the mean residence time (MRT) in [2] was 10.4 h. Also, in series [3], the clearance was 1.17 mL/min/kg. For the same compound, the Vd in series [4] turned out to be 0.73 L/kg. The compound further had an AUC in [5] of 20.2 µM·h. In addition, the bioavailability in [6] came to 50%.

`CNc1ncc2cc(-c3cc(C(=O)c4c(-c5ccccc5)n(C)n(-c5ccccc5)c4=O)ccc3C)ccc2n1` registered an intrinsic clearance (microsomal CLint) in series [1] of 497 µL/min/mg.

In the case of `CNc1ncc2cc(-c3cc(C(=O)c4c(-c5ccccc5)n(C)n(-c5ccccc5)c4=O)ccc3N)ccc2n1`, the MRT in [2] came out at 0.5 h. This compound also showed a clearance in series [3] of 16.7 mL/min/kg. In series [4], the Vd worked out at 0.56 L/kg. Also, in [7], the AUC came out at 0.8 µM·h. The same compound showed a bioavailability in series [8] of 18%.

Turning to `CNc1ncc2cc(-c3cc(C(=O)c4c(-c5ccccc5)n(C)n(-c5ccccc5)c4=O)ccc3Cl)ccc2n1`, the microsomal CLint in series [1] amounted to 167 µL/min/mg.

Compound `CNc1ncc2c(F)c(-c3c(C)ccc(C(=O)c4c(-c5ccccc5)n(C)n(-c5ccccc5)c4=O)c3N)ccc2n1` registered an MRT in [2] of 3.9 h. In [3], this compound showed a clearance of 9.5 mL/min/kg. The Vd in series [4] amounted to 2.2 L/kg. Moreover, the AUC in series [9] was 3.8 µM·h. This compound also gave a bioavailability in series [10] of 48%.

`CNc1ncc2c(Cl)c(-c3c(C)ccc(C(=O)c4c(-c5ccccc5)n(C)n(-c5ccccc5)c4=O)c3N)ccc2n1`: the MRT in series [2] amounted to 5.5 h. The compound also gave a clearance in [3] of 8.33 mL/min/kg. For the same compound, the Vd in series [4] was determined as 2.7 L/kg. The compound also returned an area under the curve (AUC) in [9] of 3.7 µM·h. Besides, the bioavailability in [10] stood at 49%.

`Cc1ncc2cc(-c3c(C)ccc(C(=O)c4c(-c5ccccc5)n(C)n(-c5ccccc5)c4=O)c3N)ccc2n1` came in with an MRT in series [2] of 1.4 h. Also, the clearance in series [3] is 36.7 mL/min/kg. Moreover, in [4], the Vd was found to be 2.6 L/kg. For the same compound, the AUC in series [9] was 1.2 µM·h. Besides, the bioavailability in [10] came to 69%.

As for `Cc1nc2ccc(-c3c(C)ccc(C(=O)c4c(-c5ccccc5)n(C)n(-c5ccccc5)c4=O)c3N)cc2s1`, the mean residence time MRT in series [2] came out at 2.2 h. Also, in series [3], the clearance was 23.3 mL/min/kg. Moreover, the Vd in [4] was 3.1 L/kg. This compound also gave an AUC in series [9] of 0.1 µM·h. Further, in [10], the bioavailability is 3%.

`CNc1nc2ccc(-c3c(C)ccc(C(=O)c4c(-c5ccccc5)n(C)n(-c5ccccc5)c4=O)c3N)cc2s1` had an MRT in [2] of 3.1 h. In [3], this compound gave a clearance of 10.7 mL/min/kg. Also, in series [4], the Vd stood at 2 L/kg. Further, in series [9], the AUC was 2.5 µM·h. The compound also registered a bioavailability in [10] of 35%.

`Cc1ccc(C(=O)c2c(-c3ccccc3)n(C)n(-c3ccccc3)c2=O)c(N)c1-c1ccc2nc(N)sc2c1` returned an MRT in series [2] of 2.2 h. In series [3], this compound showed a clearance of 50 mL/min/kg. The Vd in series [4] was determined as 6.5 L/kg. In series [9], this compound came in with an AUC of 1 µM·h. This compound also registered a bioavailability in [10] of 67%.

Take `Cc1ccc(C(=O)c2c(-c3ccccc3)n(C)n(-c3ccccc3)c2=O)c(N)c1-c1ccc2nc(C(F)F)sc2c1`: the MRT in [2] is 5.3 h. Further, in [3], the clearance was 15.7 mL/min/kg. In addition, the Vd in series [4] turned out to be 5 L/kg. In series [9], this compound yielded an exposure (AUC) of 3.4 µM·h. Besides, in [10], the bioavailability came to 76%.

On to `Cc1ccc(C(=O)c2c(-c3ccccc3)n(C)n(-c3ccccc3)c2=O)c(N)c1-c1ccc2nc(C(F)(F)F)sc2c1`, for which the MRT in series [2] is 10.8 h. This compound also gave a clearance in series [3] of 12.5 mL/min/kg. Also, in series [4], the Vd worked out at 8.1 L/kg. Besides, the AUC in series [9] turned out to be 3.2 µM·h. Moreover, the bioavailability in [10] came out at 83%.

In the case of `Cc1ccc2cc(-c3c(C)ccc(C(=O)c4c(-c5ccccc5)n(C)n(-c5ccccc5)c4=O)c3N)ccc2n1`, the MRT in [2] worked out at 2.3 h; in the series with Mus musculus [11], 5 h. In addition, the clearance in [3] is 26.7 mL/min/kg. In addition, in series [4], the Vd was 3.6 L/kg. In the series with Mus musculus [12], this compound showed a Vdss of 1.2 L/kg. The AUC in series [9] came out at 1.4 µM·h; in [13], 8.8 µM·h. Also, the bioavailability in [10] was found to be 55%; in series [14] it was 46%.

Take `Cc1nc(N)c2c(-c3ccc4c(c3)CCN4C(=O)Cc3cc(F)cc(C(F)(F)F)c3)cn(C)c2n1`: the MRT in [2] was found to be 11.9 h. In series [3], this compound showed a clearance of 1.67 mL/min/kg. The Vd in series [4] was determined as 1.2 L/kg. Also, the AUC in series [9] came to 23.6 µM·h. The same compound came in with a bioavailability in [10] of 98%.

The term microsomal CLint denotes the capacity of the preparation to metabolise the compound, expressed as a volume cleared per time. As usually defined, the MRT is a mean duration of stay, worked out from the concentration-time curve. As usually defined, the clearance is a measure of how efficiently the substance is removed, as volume per time. Low values mean inefficient removal, high ones efficient removal. As usually defined, the AUC is concentration integrated over time. As usually defined, the bioavailability is the share of a dose that reaches the circulation, judged against a reference dose that is usually intravenous. A low value points to little systemic uptake. Broadly, the Vdss is a proportionality between amount in the body and measured concentration, not a real space. Low readings indicate confinement near the circulation, high ones extensive tissue distribution.
